97 compounds from ChEMBL document CHEMBL4513216, “Probing the Open Global Health Chemical Diversity Library for Multistage-Active Starting Points for Next-Generation Antimalarials” (ACS Infect Dis, 2020) can be followed below.

A short description of this data set: Toxicity liver stage against HepG2, at 10uM. It is filed as cell-based. The arrangement: test concentration 10 uM, cell line HepG2-A16-CD81EGFP. The conditions noted are these: human, HepG2-A16-CD81EGFP cells; read-out: INHIBITION
The gist of the method:
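Uninfected HepG2-A16-CD81EGFP cells, 3 × 10^3 per well, 1536-well, plated on prespotted compound at 10 μM final, parasite-free screening media added to match infected plates; puromycin 10 μM positive, DMSO 0.5% negative; run in parallel with 48 h PbLuc assay at 37 °C, 5% CO2; viability by CellTiter-Glo luminescence, normalized to controls.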
For the compound `Cc1noc(CNC(=O)C2CSCCC(=O)N2)n1` (configuration not stated), the cytotoxicity at 10 µM is 2.42%.
In the case of `Cc1ccc(CNC(=O)c2cc(Cn3ccnc3C(C)C)[nH]n2)o1` it was 3.42%.
Turning to `Cc1ccccc1N1CCN(C(=O)CC(C)C)CC1`, the cytotoxicity at 10 µM was -1.26%.
In the case of `COCCN1CCC(Nc2ccc(C#N)cc2F)CC1` it was -3.68%; in that of `CCn1ccnc1C1CCN(Cc2c(F)cccc2F)CC1`, -6.82%; in that of `Cc1nnc(N2C[C@@H](OCC3CCCC3)[C@H]3OCCC[C@H]32)s1`, 14.3%.
As for `O=C(CCc1ccccc1)Nc1ncccc1OC(F)F`, the cytotoxicity at 10 µM was -3.45%.
In the case of `CC(C)C(=O)N1CC[C@H]2N(C)CC[C@@]2(C(=O)N2CCOCC2)CC1` it was -0.449%.
Then `O[C@@H]1C[C@@H](c2nc(Cc3ccccc3)no2)N(CC2CC2)C1`, with -3.5%.
Then `Cc1ccc(C)c(C(=O)CN2C(=O)c3ccccc3CS2(=O)=O)c1`, with -8.42%.
For the compound `Cn1cncc1C(=O)N1CCCC(c2ccn[nH]2)C1` (configuration not stated), the cytotoxicity at 10 µM is -4.78%.
Then `Cc1cccc(CN2CCC3(CCCN(C(=O)CN(C)C)C3)C2=O)n1` (configuration not stated), with -3.49%.
In the case of `Cc1sc2nc(C(F)(F)F)nc(N3CCN(S(C)(=O)=O)CC3)c2c1C` it was -8.07%.
For the compound `O=C(Nc1cnc2n1CCCC2)c1cccc(OCC(F)(F)F)c1`, the cytotoxicity at 10 µM is -0.651%.
In the case of `COCC1(CNC(=O)Nc2cc(F)ccc2OC)CCCC1` it was 5.17%.
Then `CCCN1CCN(C(=O)Cn2nc(C(F)(F)F)c(Br)c2C2CC2)CC1`, with 2.2%; and `Cc1cc(C)c(CNc2cnn(CC(O)CN(C)C)c2)c(C)c1` (configuration not stated), with 15%.
Then `CC(O)CN1CCC(CNCc2cccc(Br)c2)CC1` (configuration not stated), with -12.1%.
On to `CC(C)Nc1nc2c(s1)C(=O)CN(C)C2`, for which the cytotoxicity at 10 µM is -9.77%.
In the case of `Cc1nc(N)cc(C2CN(C(=O)c3ccn(C)n3)CCO2)n1` (configuration not stated) it was 0.0241%; in that of `N#Cc1ccc(SCCC(=O)N(Cc2cccnc2)C2CC2)cc1`, 12.3%; in that of `CC(CC(=O)Nc1ncn(CC(=O)NCc2ccccc2)n1)C1CC1` (configuration not stated), 7.12%.
Turning to `CN1CCC2(CCN(CC3CC3)CC2)C1=O`, the cytotoxicity at 10 µM worked out at 10.9%.
On to `Cc1cc2c(=O)n(CCOCCO)cnc2s1`, for which the cytotoxicity at 10 µM came to 8.72%.
In the case of `O=S(=O)(C1CC1)N1C[C@@H]2CN(Cc3ccoc3)CCO[C@@H]2C1` it was -142%; in that of `Cn1c(=O)c2sccc2n(Cc2ccccc2)c1=O`, 4.84%; in that of `CN(C)C(=O)CN1C[C@H]2CC[C@@H](C1)N(Cc1ccccc1C#N)C2`, -0.898%.
In the case of `O=C(Nc1ccccc1)N1C2CCC(O)(CC2)C1CN1CCOCC1` (configuration not stated) it was 10%.
In the case of `CNS(=O)(=O)c1cccc(CNC(=O)NCC2CCOC2)c1` (configuration not stated) it was -9.97%.
In the case of `COC(=O)c1cccc2nc([C@H]3CCN(CC(C)C)C3)oc12`, the cytotoxicity at 10 µM is -2.13%.
As for `Cc1cccc(CN(C)Cc2nc3c(cnn3C)c(=O)[nH]2)c1`, the cytotoxicity at 10 µM is -8.08%.
Regarding `CS(=O)(=O)NC[C@H]1Cn2c(-c3ccc(F)cc3)cnc2CO1`, the cytotoxicity at 10 µM is -7.47%.
Then `CCCc1nc(NCCCO)c2c(n1)c(C)nn2CC`, with 2.55%; and `COCC1CN(Cc2ccc(C)o2)Cc2nnn(CC3CC3)c21` (configuration not stated), with -9.96%; and `CCc1nnc2n1CCN(C(=O)C(OC)c1ccccc1)C2` (configuration not stated), with 3.65%.
Then `O=C1COC2(CCN(CC3CCC3)CC2)CN1c1cncnc1`, with -1.11%; and `CCS(=O)(=O)N1CCC2(CCC2NC(=O)c2ccn(C)c2)CC1` (configuration not stated), with -2.11%.
As to `Cc1ccc(-c2cnc3n2CCN(C)C32CCN(CC3CC3)CC2)cc1`, the cytotoxicity at 10 µM was 11%.
Take `CN1CC(c2ccccc2)CC12CCN(C(=O)c1ccc(Cl)cc1)CC2` (configuration not stated): the cytotoxicity at 10 µM is -2.72%.
With `Cn1ccnc1-c1cn(CCc2nnc(N)s2)nn1`, the cytotoxicity at 10 µM was -4.3%.
`Cc1c(C)c(C)c2[nH]c(-c3cn(C4CCNCC4)nn3)nc2c1C`: the cytotoxicity at 10 µM was -0.966%.
Then `CCOCCNC(=O)C1CCC(=O)N(CCc2ccc(Cl)cc2)C1` (configuration not stated), with 8.61%; and `CCn1cnnc1CNC(=O)c1cc(Cl)ccc1OC`, with 5.87%; and `Cc1cnn(CC2CCCN2C(=O)c2ccc(OC(C)C)nc2)c1` (configuration not stated), with -6.13%.
Regarding `O=C(NCC1CCN(CCc2ccccc2)C1)NCC1(O)CCC1` (configuration not stated), the cytotoxicity at 10 µM is -0.128%.
As to `CN1C(=O)CO[C@H](c2ccc(NC(=O)Cc3cccs3)cc2)[C@H]1CO`, the cytotoxicity at 10 µM came out at 0.931%.
In the case of `CN1CCN(C2CCN(CCCOc3ccc(F)cc3)CC2)C1=O` it was 0.28%.
In the case of `CCOc1cccc(C(=O)N2CCCn3nc(CCC(=O)O)cc3C2)c1` it was -3.43%; in that of `COCCNC(=O)[C@@H]1CN(Cc2sccc2C)C[C@H]2OCC[C@H]21`, 2.98%.
For the compound `CCOC(=O)N1CCC(C(=O)Nc2nnc(C(F)(F)F)[nH]2)CC1`, the cytotoxicity at 10 µM is -6.01%.
Then `CC(C)N1CCC(O)(CNC(=O)CC2OCCc3ccccc32)CC1` (configuration not stated), with 5.02%.
Then `OCCN(Cc1nc(-c2ccc3c(c2)OCO3)no1)Cc1cccs1`, with -0.191%.
Then `COc1ncccc1C(=O)N1CCC(CNC(C)=O)CC1`, with 3.17%; and `Cc1ccccc1CN(C)C(=O)CN1CCOC(Cn2cccn2)C1` (configuration not stated), with -5.1%; and `CCCC1c2cccn2CCN1C(=O)Cn1cnc2sc(C)cc2c1=O` (configuration not stated), with -0.35%.
As for `CN(C)Cc1nc2c(o1)CN(S(=O)(=O)c1cccs1)C2`, the cytotoxicity at 10 µM is -112%.
In the case of `Cc1c(C(=O)N(CCN(C)C)Cc2ccccn2)oc2ccccc12` it was 14.4%.
In the case of `CC(C)(N)C(=O)N1CCCC1c1cncc(Oc2ccccc2)n1` (configuration not stated) it was -6.02%.
Then `COc1ncccc1CNCc1c(C(C)C)nn(C)c1Cl`, with -3.74%; and `Cc1ccc(OCc2nnc(SCC3CCCN(C)C3)o2)cc1` (configuration not stated), with -3.73%; and `CC(C)CN1C(=O)CO[C@@H]2CN(C(=O)[C@H]3CCCO3)C[C@H]21`, with -5.12%.
For the compound `Cc1cccc(-n2ncc3c2CCCC3NCC(C)(C)CO)c1C` (configuration not stated), the cytotoxicity at 10 µM is -1.19%.
In the case of `O=S(=O)(c1ccc(F)cc1)N1CC[C@H]2[C@H]1CCN2c1ncccn1` it was -2.85%; in that of `O=C(NCC1CCC1)c1ccnc(-n2ccnc2)c1`, -3.67%; in that of `c1ccc2c(N3CCSCC3)cnnc2c1`, -4.02%.
In the case of `CCc1n[nH]c(C2CN(C(=O)c3ccc(NC4CC4)nc3)CCO2)n1` (configuration not stated) it was 5.77%.
Then `CCC(=O)N1CCCC1c1nccnc1Nc1ncccn1` (configuration not stated), with 3.58%; and `Cc1cnn(CC(C)NCc2ccc(OCC(N)=O)cc2)c1` (configuration not stated), with -11.7%.
On to `CNC(=O)c1cc(NC(=O)NC2CC2)ccc1F`, for which the cytotoxicity at 10 µM is 5.13%.
Then `COc1ccc(-n2cnnc2SCC(C)(C)O)cn1`, with 13.5%.
Then `CN1C[C@@H](NC(=O)C(C)(C)C)C[C@H]1C(=O)NCc1ncc[nH]1`, with 0.452%; and `Fc1ccc(CN2CCCC3(CCN(Cc4ncc[nH]4)C3)C2)cc1F` (configuration not stated), with -12%; and `Cc1ccc(CC(=O)N2CCN(CC(C)O)CC2)cn1` (configuration not stated), with -2.37%.
Then `O=C(CC1CCN(c2cccnn2)CC1)Nc1cccnc1`, with 3.72%; and `O=C(COC1CCCCC1)Nc1ccn(CCc2ccncc2)n1`, with -3.87%; and `CCCn1ccnc1-c1cccc(NC(=O)[C@H]2CCC(=O)N2)c1`, with -4.97%.
Turning to `Cc1cc(CN2CCCC2c2noc(C(C)C)n2)on1` (configuration not stated), the cytotoxicity at 10 µM is -0.713%.
In the case of `Cc1nc2sc(C(=O)N3CCNC(=O)C3)c(C)c2c(=O)[nH]1` it was 4.13%; in that of `CC(=O)NCCN1CCC(c2cccs2)CC1`, -22.6%; in that of `Cc1cnn(CCC(=O)N2CCCN(c3ccccc3C#N)CC2)c1`, -2.85%.
Then `CCc1nc(CN(C(C)=O)C2CCN(Cc3ccccc3F)C2)no1` (configuration not stated), with -12.3%.
Then `CC1(C(=O)NCc2cccnc2Oc2ccc(F)cc2F)CCCNC1` (configuration not stated), with -5.68%.
For `c1nc(CSc2nnc(C3CC3)s2)cs1`, the cytotoxicity at 10 µM is -5.54%.
For the compound `Cc1oncc1C(=O)N[C@@H]1CN(Cc2ccoc2)C[C@@H]2CCCO[C@@H]21`, the cytotoxicity at 10 µM was -108%.
As for `Cc1cnn(CC2CCCN2C(=O)c2cccc(-n3ccc(C)n3)c2)c1` (configuration not stated), the cytotoxicity at 10 µM was -19.2%.
In the case of `COc1cc(/C=C/c2ncc(C(=O)O)s2)cc(Cl)c1OC` it was 8.01%; in that of `CCc1nc(C2CCCN2C(=O)CCNS(C)(=O)=O)no1` (configuration not stated), -1.77%.
In the case of `CNC(=O)CN1CCO[C@H]2CN(CC3CCOCC3)C[C@H]21`, the cytotoxicity at 10 µM was found to be 12.5%.
In the case of `Cc1ccccc1C(=O)N1CCC(n2nnc3cc(F)ccc32)CC1`, the cytotoxicity at 10 µM was 3.94%.
Then `O=C(CCCc1nc(-c2ccccc2)no1)N1CCN(CCO)CC1`, with -3.54%.
Then `Cc1noc(C)c1S(=O)(=O)N1C[C@@H](C(=O)O)[C@H](c2ccccn2)C1`, with -6.71%; and `O=C(c1cn(CC(=O)N2CCCC2)c2ccccc12)C1CC1`, with 14.2%.
With `COc1ccc2c(CN3CCN(Cc4cccc(F)c4)CC3)n[nH]c2c1`, the cytotoxicity at 10 µM is -1.86%.
In the case of `CCCc1nc(CN2CCc3c(ncn3C3CC3)C2)cs1`, the cytotoxicity at 10 µM is -0.0225%.
As for `N#CCCN(CC(F)(F)F)C(=O)c1cc(-n2cccn2)ccn1`, the cytotoxicity at 10 µM worked out at 8.93%.
Turning to `CCOc1ccccc1C(=O)N1CC(=O)N(C2CCC2)CC(O)C1` (configuration not stated), the cytotoxicity at 10 µM was determined as 2.55%.
On to `COC(=O)NCCC(=O)NC(C)Cc1ccccc1Br` (configuration not stated), for which the cytotoxicity at 10 µM was -5.29%.
